Our source for the Kd values is paper PMC3741069 (Biochemistry, 2013).

Experiment [1] deals with T1, nitrate reductase (NarB) (Synechococcus elongatus, UniProt P39458, R84K).
T1 sequence (P39458 15-729 R84K): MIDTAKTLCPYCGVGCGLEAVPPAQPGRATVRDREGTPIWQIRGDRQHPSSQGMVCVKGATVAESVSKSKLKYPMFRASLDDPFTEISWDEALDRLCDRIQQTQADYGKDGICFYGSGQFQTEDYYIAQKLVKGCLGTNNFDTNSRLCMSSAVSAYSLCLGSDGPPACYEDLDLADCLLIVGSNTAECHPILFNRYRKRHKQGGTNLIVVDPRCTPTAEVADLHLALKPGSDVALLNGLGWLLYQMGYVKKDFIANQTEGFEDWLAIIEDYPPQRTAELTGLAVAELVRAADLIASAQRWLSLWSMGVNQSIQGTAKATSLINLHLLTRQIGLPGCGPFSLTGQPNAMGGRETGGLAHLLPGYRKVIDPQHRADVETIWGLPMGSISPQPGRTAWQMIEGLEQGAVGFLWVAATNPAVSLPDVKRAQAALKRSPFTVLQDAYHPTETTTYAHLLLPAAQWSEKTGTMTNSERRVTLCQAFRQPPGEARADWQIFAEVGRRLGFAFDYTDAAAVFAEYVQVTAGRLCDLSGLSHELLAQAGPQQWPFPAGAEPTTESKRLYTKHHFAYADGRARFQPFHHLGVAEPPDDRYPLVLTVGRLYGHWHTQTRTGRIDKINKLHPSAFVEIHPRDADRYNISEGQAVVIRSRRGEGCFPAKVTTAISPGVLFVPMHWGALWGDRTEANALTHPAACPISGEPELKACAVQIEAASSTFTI
The experiment is described as follows: spectral perturbation titration. Type of experiment: binding. The essentials: (§1)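 Single-residue NarB variants were made by site-directed mutagenesis and expressed and purified as for wild type (His6, Co affinity, DEAE, gel filtration). Complex formation with ferredoxin or nitrate was followed by difference absorbance at variant-specific wavelength pairs chosen for signal:noise. The change at saturating nitrate was taken as 100% complex. Kd came from fitting perturbation magnitude against ligand concentration to a single binding isotherm.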

Experiment [2] concerns the target T2, nitrate reductase (NarB) (Synechococcus elongatus, UniProt P39458, K144R).
T2 sequence (P39458 15-729 K144R): T1 sequence (P39458 15-729 R84K) with K70R, K130R
The experiment is described as follows: spectral perturbation titration. The experiment is classed as binding. The essentials:
as §1

Changes are numbered by the printed parent chain.

Consider `O=[N+]([O-])O` [nitrate], for which the results for the Kd at nitrate reductase (NarB) [1] and at nitrate reductase (NarB) [2] were 6 ± 1 µM and 13.4 ± 3 µM, respectively.

By Kd is commonly meant a measure of binding affinity in units of concentration. A lower Kd goes with higher affinity.
